Screening data as filed in PubChem BioAssay.
LEDGF integ inh – blocks HIV-1 LEDGF/p75-dependent DNA integration; AID 743269; 370,000 compounds, 0.64% hits; inhibition, % at 3.7 µM; TR-FRET IN-LEDGF/p75 DNA integration, Eu/Cy5;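 active = inhibition above the screen-wide mean plus 3 SD, cut at about 13% in these data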;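 note: signal is the Cy5 over europium emission ratio at 671 and 618 nm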
MBD2 DNA inh – MBD2-methylated oligo binding inhibition; Q9UBB5; TR-FRET, MBD2 binding to methylated oligonucleotide; inhibition, % at 4.4 µM; 370,000 compounds, 0.31% hits; AID 686964; in the data active = inhibition above about 13%
TDP2 absorb – TDP2 (human) inhibition, absorbance primary screen; recombinant TDP2, T5PNP hydrolysis, p-nitrophenol absorbance 415 nm; O95551; inhibition, % at 12.8 µM; 370,000 compounds, 0.34% hits;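 active = inhibition above the mean of all tested compounds plus 3 SD, set per campaign, cut at about 25% in these data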
Target sequence (O95551 whole entry, looked up): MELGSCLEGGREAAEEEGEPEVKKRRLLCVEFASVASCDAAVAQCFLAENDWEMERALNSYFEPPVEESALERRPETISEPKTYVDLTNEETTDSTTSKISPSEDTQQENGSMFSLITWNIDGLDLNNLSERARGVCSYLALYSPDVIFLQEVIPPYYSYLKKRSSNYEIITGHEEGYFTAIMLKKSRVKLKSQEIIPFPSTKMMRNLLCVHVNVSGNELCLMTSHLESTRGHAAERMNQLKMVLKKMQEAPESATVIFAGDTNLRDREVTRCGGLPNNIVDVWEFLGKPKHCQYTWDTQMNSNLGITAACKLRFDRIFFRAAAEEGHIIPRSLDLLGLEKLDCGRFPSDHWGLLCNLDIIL
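System – recombinant human TDP2 · Amount – 120 nM TDP2 per well · Buffer or medium – Mg2+-containing Tris-HCl buffer, pH 7.5 · Reagent – T5PNP substrate, 5 mM · Dosing – 12.8 µM single point, 1% DMSO · Incubation – 2 h at 37 °C · Measured by – epi absorbance · Read-out basis – percent inhibition · Benchmarks – high control without enzyme, low control DMSO plus TDP2 · Repeats – singlicate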
UHRF1 binding – UHRF1 methyl-DNA binding inhibition; 370,000 compounds, 0.75% hits; inhibition, % at 4.4 µM; UHRF1 binding to methylated oligo, TR-FRET; in the data active = inhibition above about 21%;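 note: UHRF1 SRA domain binding a hemimethylated CpG hairpin DNA probe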
TDP2 confirm – human TDP2 inhibition, confirmation; shares compounds with TDP2 absorb; recombinant human TDP2, absorbance read-out; inhibition, % at 12.8 µM; 1,100 compounds, 22% hits; in the data active = inhibition above about 25%
IN multimer up – activates HIV-1 integrase multimerization in LEDGF counter-screen | shares compounds with LEDGF integ inh | TR-FRET HIV-1 integrase multimerization, biochemical | activation, % at 7.7 µM | 2,000 compounds, 17% hits | AID 1053131; in the data active = activation above about 8.9%
TRFRET interf – optically interferes with TR-FRET readout in LEDGF counter-screen. shares compounds with LEDGF integ inh. TR-FRET optical interference counterscreen, HIV-1 IN multimerization. inhibition, % at 7.7 µM. 2,000 tested, under 10 active. AID 1053135;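 active = inhibition above the mean over all tested compounds plus 3 SD, which no compound reached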
IN-LEDGF confirm – LEDGF/p75-dependent HIV-1 integration inhibition, confirmation; shares compounds with LEDGF integ inh; TR-FRET LEDGF/p75-dependent HIV-1 integration, biochemical; inhibition, % at 3.7 µM; 2,000 compounds, 36% hits; AID 1053136; in the data active = inhibition above about 14%
A number is an active result. Compounds with a hit are over-represented: about 1.6% of the library has one in this group of screens.

What do the screens show for `COC(=O)C[C@@H]1CC[C@@H](NC(=O)NC2CCCC2)[C@@H](CO)O1`?
LEDGF integ inh: inactive; MBD2 DNA inh: inactive; TDP2 absorb: inactive; UHRF1 binding: inactive

What do the screens show for `O=C(N[C@H](C(=O)N1CCC[C@H]1C(=O)NCCc1ccccc1Cl)c1ccccc1)c1ccc(Cl)c(Cl)c1`?
LEDGF integ inh: inactive; MBD2 DNA inh: inactive; TDP2 absorb: inactive; UHRF1 binding: inactive

How did Cc1cccc(NC2=C(NCCO)C(=O)c3ccccc3C2=O)c1 do in these assays?
LEDGF integ inh: 20; MBD2 DNA inh: inactive; TDP2 absorb: 58; UHRF1 binding: inactive; TDP2 confirm: inactive; IN multimer up: inactive; TRFRET interf: inactive; IN-LEDGF confirm: inactive

What do the screens show for `CCn1ncc(NC(=S)Nc2ccc3c(c2)OCO3)c1C(N)=O`?
LEDGF integ inh: inactive; MBD2 DNA inh: inactive; TDP2 absorb: inactive; UHRF1 binding: inactive

What do the screens show for `NS(=O)(=O)c1ccc(NC2=CC(=O)C(=O)c3ccccc32)cc1`?
LEDGF integ inh: 32; MBD2 DNA inh: inactive; TDP2 absorb: 61; UHRF1 binding: inactive; TDP2 confirm: 63; IN multimer up: inactive; TRFRET interf: inactive; IN-LEDGF confirm: 62

What do the screens show for `Cc1nnc(N/N=C/c2ccco2)n1N`?
LEDGF integ inh: 43; MBD2 DNA inh: inactive; TDP2 absorb: 69; UHRF1 binding: inactive; TDP2 confirm: inactive; IN multimer up: inactive; TRFRET interf: inactive; IN-LEDGF confirm: inactive

What do the screens show for `COc1cccc(/C=N/Nc2nnc(C)n2N)c1O`?
LEDGF integ inh: 48; MBD2 DNA inh: inactive; TDP2 absorb: 41; UHRF1 binding: inactive; TDP2 confirm: inactive; IN multimer up: inactive; TRFRET interf: inactive; IN-LEDGF confirm: inactive

What do the screens show for `COc1ccc2cc(-c3cccc4[nH]cc(C)c34)ccc2c1`?
LEDGF integ inh: inactive; MBD2 DNA inh: inactive; TDP2 absorb: inactive; UHRF1 binding: inactive

Results for CCOC(=O)CC[C@@H]1CC[C@]2(CCCN(Cc3nccn3C)C2)O1 ?
LEDGF integ inh: inactive; MBD2 DNA inh: inactive; TDP2 absorb: inactive; UHRF1 binding: inactive

What do the screens show for `COc1ccc(O)c(/C=N/N2CCOCC2)c1`?
LEDGF integ inh: inactive; MBD2 DNA inh: inactive; TDP2 absorb: inactive; UHRF1 binding: inactive

Results for Cc1nnc(N/N=C/c2cccc(C(F)(F)F)c2)n1N ?
LEDGF integ inh: 57; MBD2 DNA inh: inactive; TDP2 absorb: 82; UHRF1 binding: inactive; TDP2 confirm: inactive; IN multimer up: inactive; TRFRET interf: inactive; IN-LEDGF confirm: inactive

Results for Cc1nnc(N/N=C/c2ccccc2C(F)(F)F)n1N ?
LEDGF integ inh: 45; MBD2 DNA inh: inactive; TDP2 absorb: 52; UHRF1 binding: inactive; TDP2 confirm: inactive; IN multimer up: inactive; TRFRET interf: inactive; IN-LEDGF confirm: inactive

Results for Cc1cccc(Cn2cc(CN3CC(N(C)CCOC(=O)c4cc(C)cc(C)c4)CS3(=O)=O)nn2)c1 (stereo not drawn) ?
LEDGF integ inh: inactive; MBD2 DNA inh: inactive; TDP2 absorb: inactive; UHRF1 binding: inactive

Results for C=CCN(CC#Cc1ccccc1)CC=C ?
LEDGF integ inh: inactive; MBD2 DNA inh: inactive; TDP2 absorb: inactive; UHRF1 binding: inactive

Results for CCCCCC[C@@H](CCCc1ccccc1OC)CN(CCCC)S(C)(=O)=O ?
LEDGF integ inh: inactive; MBD2 DNA inh: inactive; TDP2 absorb: inactive; UHRF1 binding: inactive

Results for Cc1nnc(N/N=C/c2ccccc2F)n1N ?
LEDGF integ inh: 56; MBD2 DNA inh: inactive; TDP2 absorb: 50; UHRF1 binding: inactive; TDP2 confirm: inactive; IN multimer up: inactive; TRFRET interf: inactive; IN-LEDGF confirm: inactive

How did Nc1ccc(N2CCOCC2)c2nonc12 do in these assays?
LEDGF integ inh: 22; MBD2 DNA inh: 19; TDP2 absorb: 92; UHRF1 binding: 30; TDP2 confirm: 36; IN multimer up: inactive; TRFRET interf: inactive; IN-LEDGF confirm: inactive

How did COC(=O)C1=C(C)N(C)C(=NCC2CC2)NC1c1ccc(F)cc1 (stereo not drawn) do in these assays?
LEDGF integ inh: inactive; MBD2 DNA inh: inactive; TDP2 absorb: inactive; UHRF1 binding: inactive

Results for Cc1[nH]c2ccccc2c1/C=N/Nc1nncn1N ?
LEDGF integ inh: 74; MBD2 DNA inh: inactive; TDP2 absorb: 74; UHRF1 binding: inactive; TDP2 confirm: inactive; IN multimer up: inactive; TRFRET interf: inactive; IN-LEDGF confirm: inactive

Results for Cc1ccc(NC2=CC(=O)C(=O)c3ccccc32)cc1 ?
LEDGF integ inh: 23; MBD2 DNA inh: inactive; TDP2 absorb: 70; UHRF1 binding: inactive; TDP2 confirm: 39; IN multimer up: 9.0; TRFRET interf: inactive; IN-LEDGF confirm: 40

What do the screens show for `CC(=O)N(C1=C(N2CCOCC2)C(=O)c2ccccc2C1=O)c1ccc(C(=O)O)cc1`?
LEDGF integ inh: 17; MBD2 DNA inh: inactive; TDP2 absorb: 40; UHRF1 binding: inactive; TDP2 confirm: inactive; IN multimer up: inactive; TRFRET interf: inactive; IN-LEDGF confirm: 17

Results for COc1ccc(-n2c(C)cc(/C=N/Nc3nnc(C)n3N)c2C)cc1 ?
LEDGF integ inh: 49; MBD2 DNA inh: inactive; TDP2 absorb: 73; UHRF1 binding: inactive; TDP2 confirm: inactive; IN multimer up: inactive; TRFRET interf: inactive; IN-LEDGF confirm: inactive

What do the screens show for `Cc1cc(NC2=CC(=O)C(=O)c3ccccc32)no1`?
LEDGF integ inh: 16; MBD2 DNA inh: inactive; TDP2 absorb: 29; UHRF1 binding: inactive; TDP2 confirm: 69; IN multimer up: inactive; TRFRET interf: inactive; IN-LEDGF confirm: 52

What do the screens show for `COc1ccc(CN(CCN2CCOCC2)C(=O)c2ccccc2C)cc1OC`?
LEDGF integ inh: inactive; MBD2 DNA inh: inactive; TDP2 absorb: inactive; UHRF1 binding: inactive

Results for CC(C)C[C@H](NC1(C(=O)NCCc2c[nH]c3ccccc23)CCC1)C(=O)NCCCc1ccccc1 ?
LEDGF integ inh: inactive; MBD2 DNA inh: inactive; TDP2 absorb: inactive; UHRF1 binding: inactive

What do the screens show for `Cc1nnc(N/N=C/c2cccc(OCc3ccc(Cl)c(Cl)c3)c2)n1N`?
LEDGF integ inh: 57; MBD2 DNA inh: inactive; TDP2 absorb: 62; UHRF1 binding: inactive; TDP2 confirm: inactive; IN multimer up: inactive; TRFRET interf: inactive; IN-LEDGF confirm: inactive

What do the screens show for `O=C1/C(=C\c2ccc(O)c(O)c2)C(c2ccccc2)=NN1c1ccccc1`?
LEDGF integ inh: 19; MBD2 DNA inh: inactive; TDP2 absorb: 26; UHRF1 binding: inactive; TDP2 confirm: inactive; IN multimer up: 24; TRFRET interf: inactive; IN-LEDGF confirm: 29
